# Measurements from different studies.
# Protocols differ between the studies behind these lines.
# Target: Protein kinase C epsilon type (PRKCE, Homo sapiens, UniProt Q02156)
# Sequence (Q02156 1-737, as in one of the studies): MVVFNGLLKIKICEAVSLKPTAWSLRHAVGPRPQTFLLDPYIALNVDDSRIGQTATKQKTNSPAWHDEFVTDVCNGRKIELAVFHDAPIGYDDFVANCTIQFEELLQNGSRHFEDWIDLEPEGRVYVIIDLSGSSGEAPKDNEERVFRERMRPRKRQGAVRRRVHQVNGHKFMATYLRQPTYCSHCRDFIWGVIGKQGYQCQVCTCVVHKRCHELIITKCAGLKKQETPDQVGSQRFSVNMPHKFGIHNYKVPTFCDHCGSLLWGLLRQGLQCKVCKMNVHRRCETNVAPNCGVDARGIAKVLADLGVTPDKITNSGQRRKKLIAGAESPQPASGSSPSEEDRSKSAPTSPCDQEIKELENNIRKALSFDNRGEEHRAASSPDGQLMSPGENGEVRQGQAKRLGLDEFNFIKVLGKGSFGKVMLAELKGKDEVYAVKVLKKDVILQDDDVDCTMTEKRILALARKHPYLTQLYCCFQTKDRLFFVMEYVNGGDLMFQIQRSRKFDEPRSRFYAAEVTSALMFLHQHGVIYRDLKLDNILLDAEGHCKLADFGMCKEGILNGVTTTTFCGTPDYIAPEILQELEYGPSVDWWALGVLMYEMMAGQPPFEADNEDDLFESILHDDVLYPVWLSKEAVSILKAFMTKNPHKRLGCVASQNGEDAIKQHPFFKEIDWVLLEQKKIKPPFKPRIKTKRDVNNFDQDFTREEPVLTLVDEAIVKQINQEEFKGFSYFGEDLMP
effect on,action,method,concentration,endpoint,value,SMILES
binding,,,1 µM,remaining binding,106%,COc1ccc2oc(-c3ccc4nc(N)oc4c3)c/c(=N\c3ccccc3NC(=O)CCN)c2c1
binding,,,0.1 µM,remaining binding,68%,C1=C/COCc2cc(ccc2OCCN2CCCC2)Nc2nccc(n2)-c2cccc(c2)COC/1
cell-free assay,,,1 µM,remaining signal,100%,C[C@H]1CC[C@H](n2c3cnccc3c3cnc(Nc4ccc5c(n4)CCN(C(=O)CO)C5)nc32)CC1
cell-free assay,,,1 µM,remaining signal,62%,C#Cc1cnc(Nc2ccnc(CO)c2)nc1Nc1ccccc1S(C)(=O)=NC#N (stereo not drawn)
cell-free assay,,competition with immobilised ligand,25 µM,remaining binding,100%,N#Cc1ccc(NC(=O)Nc2ccccc2)cc1
enzyme activity,inhibitor,,1 µM,inhibition,0%,CC#CC(=O)N1CCC[C@H]1c1nc(-c2ccc(C(=O)Nc3ccccn3)cc2)c2c(N)nccn12
binding,,competition with immobilised ligand,0.5 µM,remaining binding,83%,CCCCC(=O)Nc1ccc(-c2ccc3ncn(CCC)c(=O)c3c2)cn1
binding,,,1 µM,remaining binding,75%,Cc1ccc(NC(=O)c2ccnc(C(F)(F)F)c2)cc1-c1cc(OCCO)nc(N2CCOCC2)c1
enzyme activity,inhibitor,,1 µM,inhibition,92%,CO[C@@H]1[C@H](N(C)C(=O)c2ccccc2)C[C@H]2O[C@]1(C)n1c3ccccc3c3c4c(c5c6ccccc6n2c5c31)C(=O)NC4
